# Screens (PubChem)
# HSV replic up = HSV replication enhancement. HSV replication augmentation in cells, fold increase. maximum fold increase. hit rate 0.005% among 220,000. AID 1956; in the data active means maximum fold increase above about 1.5; inconclusive means no clear call, values can overlap the other calls; tested in PC3 cells
# STAT1 activator = activators of IFN-gamma induced STAT1 signaling; NIH 3T3 STAT1-luciferase reporter, luminescence; 100% = IFN-gamma alone, no compound; hit rate 2.6% among 200,000; activation (% of control), % at 5.5 µM;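 active means activation above the screen-wide mean activation plus 3 SD, cut at about 130% in these data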
# STAT3 blocker = inhibitors of IL-6 induced STAT3 signaling | U3A cells, IL-6 STAT3-luciferase reporter, luminescence; host cell line lacks STAT1 | inhibition, % at 5.5 µM | hit rate 0.89% among 190,000 | AID 862;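 active means inhibition above the mean inhibition across all screened compounds plus 3 SD, cut at about 44% in these data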
# STAT3 activator = STAT3 signaling activation; activation (% of control), % at 5.6 µM; U3A cells, IL-6 STAT3-luciferase reporter, luminescence; 100% = signal with IL-6 EC80 alone; AID 871; hit rate 0.91% among 190,000;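 active means activation above the screen-wide mean of compound activation plus 3 SD, cut at about 130% in these data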
#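 Material: STAT3-luciferase reporter U3A cells. Controls: IL-6-treated wells, 100% activation. Read-out: % activation versus median of IL-6-stimulated wells. Probe or stimulus: IL-6 stimulus at 33 ng/mL final. Timing: compound 1 h, then IL-6 6 h at 37 °C. Signal: reporter luminescence signal.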
# STAT1 blocker = inhibitors of IFN-gamma induced STAT1 signaling; NIH 3T3 STAT1-luciferase reporter, luminescence; inhibition, % at 5.5 µM; hit rate 0.35% among 200,000;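 active means inhibition above a set limit, the mean inhibition across all tested compounds plus 3 SD, cut at about 34% in these data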
# Cl transport mod = modulators of human KCC2 chloride dependent transport; Q9H2X9; KCC2 cells, thallium flux FluoZin-2 fluorescence; B-score of Tl+ flux slope (higher = more flux/activation; lower = inhibition) at 10 µM; hit rate 2.2% among 190,000; AID 1456;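 active means thallium flux slope and its plate-corrected score both differing from the plate sample mean at a set confidence after two filtering rounds, in either direction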;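 further: slope of fluorescence scaled to starting intensity during 10 to 20 s after thallium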
# Target sequence (Q9H2X9 whole entry, looked up): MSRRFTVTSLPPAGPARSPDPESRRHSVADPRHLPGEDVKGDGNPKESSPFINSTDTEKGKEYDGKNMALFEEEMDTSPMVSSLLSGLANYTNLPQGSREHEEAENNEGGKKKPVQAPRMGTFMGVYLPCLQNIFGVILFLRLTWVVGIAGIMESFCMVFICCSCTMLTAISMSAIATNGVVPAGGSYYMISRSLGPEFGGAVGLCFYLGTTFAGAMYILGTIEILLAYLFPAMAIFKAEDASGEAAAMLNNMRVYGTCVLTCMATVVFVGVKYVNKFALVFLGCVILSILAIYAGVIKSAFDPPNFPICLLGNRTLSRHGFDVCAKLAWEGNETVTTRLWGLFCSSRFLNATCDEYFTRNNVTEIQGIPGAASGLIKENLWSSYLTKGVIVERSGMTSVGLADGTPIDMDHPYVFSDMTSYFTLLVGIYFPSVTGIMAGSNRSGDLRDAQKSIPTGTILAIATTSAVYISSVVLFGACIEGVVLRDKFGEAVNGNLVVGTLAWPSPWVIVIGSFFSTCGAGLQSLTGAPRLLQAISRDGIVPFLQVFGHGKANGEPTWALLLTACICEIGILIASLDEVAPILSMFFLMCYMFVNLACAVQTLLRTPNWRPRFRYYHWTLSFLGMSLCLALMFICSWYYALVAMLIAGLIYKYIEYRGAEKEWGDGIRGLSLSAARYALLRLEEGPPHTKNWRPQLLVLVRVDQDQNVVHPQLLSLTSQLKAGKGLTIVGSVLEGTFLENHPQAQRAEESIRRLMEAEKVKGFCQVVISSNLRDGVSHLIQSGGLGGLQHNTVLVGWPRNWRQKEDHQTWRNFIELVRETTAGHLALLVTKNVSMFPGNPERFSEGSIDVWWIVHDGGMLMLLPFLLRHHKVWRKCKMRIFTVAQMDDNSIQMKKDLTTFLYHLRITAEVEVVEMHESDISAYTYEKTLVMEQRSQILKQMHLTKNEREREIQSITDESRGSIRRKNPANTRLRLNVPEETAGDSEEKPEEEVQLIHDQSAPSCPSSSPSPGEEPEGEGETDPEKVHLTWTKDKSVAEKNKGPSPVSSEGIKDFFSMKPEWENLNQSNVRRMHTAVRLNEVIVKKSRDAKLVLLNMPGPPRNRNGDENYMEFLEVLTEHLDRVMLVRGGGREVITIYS
# KCC2 sec1 = confirmation of human KCC2 transport modulators; hit rate 15% among 3,700; AID 1713; normalised thallium flux (F/F0 slope) at 10 µM; shares compounds with Cl transport mod; HEK293-KCC2, thallium flux, FluoZin2 fluorescence; stronger effect = higher value;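 active means thallium flux slope above the same plate's solvent-only control mean plus 3 SD; inconclusive means the two replicate wells disagree; inactive means no significant difference from solvent-only control wells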
# KCC2 bumet counter = thallium flux despite bumetanide block in KCC2 cells, secondary assay 3. hit rate 49% among 3,700. shares compounds with Cl transport mod. normalized thallium flux at 10 µM. HEK293-KCC2 + bumetanide/ouabain, thallium flux FluoZin2; stronger effect = higher value;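 active means thallium entry rate above the same plate's blocked-transporter control wells by more than 3 SD; inconclusive means the two repeat wells disagree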;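 further: raw slope of fluorescence over initial fluorescence between 10 and 20 s after thallium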
# KCC2 sec2 = confirmation of human KCC2 transport modulators; shares compounds with Cl transport mod; HEK293-KCC2, thallium flux FluoZin2 fluorescence; actives lie on both sides; F/F0 rise rate, 10–20 s post-thallium; normalized thallium flux at 10 µM; hit rate 23% among 3,700;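 active means thallium flux slope more than 3 SD above or below the plate's solvent-only control mean, mostly below; inconclusive means the two repeat wells disagreed; inactive means no significant shift from solvent-only controls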
# HEK counter1 = counter-screen for KCC2 modulators: effect in parental HEK293 cells; shares compounds with Cl transport mod; thallium flux FluoZin2, ouabain; baseline-ratio fluorescence slope, 10–20 s after thallium; thallium flux rate (normalised fluorescence) at 10 µM; hit rate 46% among 3,700; AID 1716;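 active means thallium flux rate significantly above the same plate's solvent-only control wells, beyond their mean plus 3 SD; inconclusive means the two replicate wells gave conflicting results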
# KCC2 ouabain = KCC2 (human) modulation, ouabain retest; shares compounds with Cl transport mod; HEK293-KCC2, thallium flux FluoZin2 fluorescence; bidirectional: low = inhibitor, high = activator; hit rate 48% among 3,700; raw Tl+ flux slope (below DMSO = inhibition, above = activation) at 10 µM;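 active means thallium flux slope beyond 3 SD from same-plate DMSO control mean in most replicates, usually higher, sometimes lower; inconclusive means repeat tests gave conflicting results; inactive means no significant difference from controls in most replicates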;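 further: slope of initial-normalized fluorescence between seconds 10 and 20 after thallium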
# HEK293 Tl flux2 = parental HEK flux effect, counter-screen 2 | shares compounds with Cl transport mod | HEK293 parental, thallium flux FluoZin-2 fluorescence slope | thallium flux slope at 10 µM | hit rate 33% among 3,700;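 active means thallium flux slope above the same plate's solvent-control mean plus 3 SD in both duplicate wells; inconclusive means duplicate wells that disagreed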;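 further: run without ouabain in cells lacking the KCC2 cotransporter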
# Numbers stand for hits; n = inactive; u = inconclusive; x = not tested or not shown. The list is not random: actives were taken first. Their share in the collection is about 5.5%.
SMILES,HSV replic up,STAT1 activator,STAT3 blocker,STAT3 activator,STAT1 blocker,Cl transport mod,KCC2 sec1,KCC2 bumet counter,KCC2 sec2,HEK counter1,KCC2 ouabain,HEK293 Tl flux2
COc1ccc(OC)c(-n2nnnc2SCC(=O)Nc2ccccc2N2CCOCC2)c1,n,n,n,n,n,n,x,x,x,x,x,x
COc1ccc(C2CC(=O)C(C(c3ccc(O)cc3)C3C(=O)CC(c4ccc(OC)cc4)CC3=O)C(=O)C2)cc1 (centres undefined),n,x,x,x,x,n,x,x,x,x,x,x
COc1cc(/C=N/NC(=S)Nc2cccc(S(=O)(=O)N(C)C)c2)ccc1O,n,n,n,n,n,-3.4,n,n,n,n,0.016,n
O=C(Cc1ccccc1)NNC(=S)NC(=O)c1cccs1,n,x,x,x,x,6.8,n,0.0137,n,0.0155,u,0.0181
CCCCN(C)CCCNC(=O)C1CC(=O)N(Cc2ccc(OC)cc2)C1 (centres undefined),n,n,n,n,n,x,n,n,n,n,n,n
CCCOC1OC(=O)c2c1ccc(OC)c2OC (centres undefined),n,n,n,n,n,n,x,x,x,x,x,x
Cc1nn(-c2ccccc2)c(C)c1[N+](=O)[O-],n,n,n,n,n,n,x,x,x,x,x,x
C=CCNC(=S)NNc1nc2c(c(=O)[nH]1)C1(CCCCC1)Cc1ccccc1-2,n,n,n,n,n,n,x,x,x,x,x,x
Cc1cccc(C)c1-n1c(C)nn(Cc2ccc([N+](=O)[O-])cc2)c1=O,n,n,n,n,n,n,x,x,x,x,x,x
FC(F)(F)c1cc(-c2cccs2)nc(-n2cc(Cl)cn2)n1,n,n,n,n,n,n,x,x,x,x,x,x
CC1(C)c2ccccc2-c2nc3ccccc3cc2C1O (centres undefined),n,x,x,x,x,n,x,x,x,x,x,x
COC(=O)C1CCN(C(=O)C2CCCCC2)CC1,n,n,n,n,n,n,x,x,x,x,x,x
CCCCCCCC(=O)NNC(=O)c1c(O)c2ccccc2n(CC)c1=O,n,n,n,n,n,10.7,n,0.016,n,0.0174,u,0.0185
O=C(NC(=S)Nc1ccc(Cl)cc1)c1ccccc1,n,x,x,x,x,76,0.016,0.052,n,u,0.046,0.023
COCc1cc(C)nc(OCC(=O)N/N=C/c2ccc(-c3cc([N+](=O)[O-])ccc3Cl)o2)c1C#N,n,n,n,n,n,6.8,n,0.015,n,0.024,0.027,0.021
CCOC(=O)c1c(C(C)(C)C)oc2ccc(O)cc12,n,n,n,n,n,-6.17,n,n,n,n,u,n
CCn1c2ccccc2c2nnc(NN)nc21,n,n,n,n,n,n,x,x,x,x,x,x
CSCCC(N=C(NS(=O)(=O)c1ccc(Br)cc1)c1ccccc1)C(=O)O (centres undefined),n,n,n,n,n,n,x,x,x,x,x,x
O=C(Nc1nc2ccccc2s1)C1CCCN1S(=O)(=O)c1ccc(Cl)cc1 (centres undefined),n,n,n,n,n,x,n,n,n,n,n,n
Cc1cc(C=C2C(=O)c3ccccc3C2=O)c(C)n1-c1ccc(C(=O)O)cc1,n,n,n,n,n,n,x,x,x,x,x,x
Cn1cc(/C=N/NC(N)=S)c2ccccc21,n,x,x,x,x,n,x,x,x,x,x,x
CC(=O)NCC1CCCN(c2nc3nonc3nc2N(C)Cc2ccccc2)C1 (centres undefined),n,n,n,n,n,-7.04,n,n,0.0292,n,0.0158,n
COc1ccc(OC)c(S(=O)(=O)NC(C)(C)C)c1,n,n,n,n,n,x,x,x,x,x,x,x
O=C(NCCN1CCC(Cc2ccccc2)CC1)C1CCCN(S(=O)(=O)c2cnc[nH]2)C1 (centres undefined),x,n,n,n,n,-4,n,n,n,n,n,n
S=c1[nH]nc(-c2ccco2)n1/N=C/C(Cl)=C/c1ccccc1,n,x,x,x,x,34,0.016,0.14,n,0.029,0.067,0.015
SMILES,HSV replic up,STAT1 activator,STAT3 blocker,STAT3 activator,STAT1 blocker,Cl transport mod,KCC2 sec1,KCC2 bumet counter,KCC2 sec2,HEK counter1,KCC2 ouabain,HEK293 Tl flux2
O=C(CN1CCSCC1)c1c[nH]c2ccccc12,n,n,n,n,n,n,x,x,x,x,x,x
Cc1ccc(-n2c(SCC(=O)N3CCCc4ccccc43)nnc2-c2cccnc2)c(C)c1,n,n,n,n,n,n,x,x,x,x,x,x
O=[N+]([O-])c1cc(/C=N/n2c(-c3cccnc3)n[nH]c2=S)ccc1Cl,n,n,n,n,n,8.1,n,0.077,n,u,u,u
CC1=Nc2ccccc2/C1=C/c1sc(=N)n(-c2nccs2)c1O,x,n,n,n,n,-3.57,n,0.000516,0.0198,0.00489,0.00973,0.00711
O=C(OC(C(=O)NC1CCCC1)c1ccncc1)C1=Cc2ccccc2OC1 (centres undefined),n,n,n,n,n,-4.33,n,n,n,n,0.0161,n
C/C(=N\NC(=O)c1ccc(Br)cc1)C1C(=O)c2ccccc2C1=O,n,n,n,n,n,-5.4,n,n,0.023,n,u,n
Cc1ccc(O)c(C(=O)CC(=O)c2cccc(F)c2)c1,n,130,n,n,n,51,n,0.05,0.059,0.058,0.055,0.053
CC(C)OC(=O)CSc1ncnc2c1cnn2Cc1ccccc1,n,n,n,n,n,-3.6,n,n,n,n,n,n
CCC(=Nc1ccc(Cc2ccncc2)cc1)c1c(O)n(C)c(=O)n(C)c1=O,n,n,n,n,n,-3.2,n,u,0.024,n,u,n
Cc1ccc(NC2=C/C(=N/S(=O)(=O)c3cccs3)c3ccccc3C2=O)cc1C,x,n,n,n,n,n,x,x,x,x,x,x
O=C(O)/C(=C\c1ccc(Br)cc1)c1ccc(S(=O)(=O)N2CCCCC2)s1,x,n,n,n,n,-6.9,n,n,n,n,0.012,n
O=C(NC(=S)Nc1ccccn1)c1cccc([N+](=O)[O-])c1,n,x,x,x,x,8,u,0.042,n,0.014,n,0.013
COc1ccc(CCNc2c3ccccc3nc3ccccc23)cc1OC,n,x,x,x,x,n,x,x,x,x,x,x
Cc1ccc(Cl)cc1NC(=S)N/N=C/c1cccc2ccccc12,n,x,x,x,x,30,n,0.035,n,u,0.028,n
O=C(NC(=S)Nc1cccc([N+](=O)[O-])c1)c1ccco1,n,n,n,n,n,28,0.022,0.079,u,u,0.062,0.025
